Source: ChEMBL document CHEMBL1156332, “Polysubstituted pyrazoles, part 6. Synthesis of some 1-(4-chlorophenyl)-4-hydroxy-1H-pyrazol-3-carbonyl derivatives linked to nitrogenous heterocyclic ring systems as potential antitumor agents” (2010)
Active and inactive are the calls of the source. The rule behind the calls is not given here.

How the values were obtained:
Assay type in all cases: functional
EKVX = assay: Growth inhibition of human EKVX cells after 48 hrs by sulforhodamine B assay
Outline: (§1)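 NCI 60-line panel, five concentrations (0.01–100 µM) from DMSO stock diluted in medium with gentamicin. Cells were plated 24 h before dosing, with time-zero plates fixed at drug addition, then exposed 48 h at 37 °C, 5% CO₂. Adherent cells were fixed with cold TCA (10% final) and suspension cells with 16% TCA. Staining used 0.4% SRB, solubilised in 10 mM Tris and read at 515 nm. GI₅₀ was taken from log concentration–% growth curves.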

NCI/ADR-RES = assay: Growth inhibition of human NCI/ADR-RES cells after 48 hrs by sulforhodamine B assay; outline: as §1
RXF 393 = assay: Growth inhibition of human […] cells after 48 hrs by sulforhodamine B assay; settings: RXF 393, 48 h; outline: as §1
SF-539 = assay: Growth inhibition of human SF539 cells after 48 hrs by sulforhodamine B assay; settings: SF-539, 48 h
Outline: (§2)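 Adherent lines plated and held 24 h at 37 °C, 5% CO2, 100% humidity; time-zero plates TCA-fixed at drug addition. Drugs from DMSO stocks were made into five concentrations by 10-fold or half-log serial dilution and applied for 48 h continuous exposure. Cells were fixed with cold TCA (10% final) for 60 min at 4 °C, then stained with 0.4% SRB in 1% acetic acid for 10 min. Dye was solubilized in 10 mM Tris base and read at 515 nm. GI50 was taken from log concentration–growth curves.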

HL-60(TB) = assay: Growth inhibition of human HL-60(TB) cells after 48 hrs by sulforhodamine B assay; settings: HL-60, 48 h
Outline: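 NCI 60-cell panel. Cells were preincubated 24 h at 37 °C in 5% CO2, then time-zero plates were TCA-fixed. Drugs were dissolved in DMSO and given at five concentrations (10-fold or half-log dilutions) for 48 h. Suspension cells were fixed with TCA (16% final), stained with 0.4% SRB and read at 515 nm. GI50 is the concentration giving 50% decrease in net growth, taken from log concentration–growth curves.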

KM12 = assay: Growth inhibition of human KM12 cells after 48 hrs by sulforhodamine B assay; settings: KM12, 48 h; outline: as §1
BT-549 = assay: Growth inhibition of human BT549 cells after 48 hrs by sulforhodamine B assay; settings: BT-549, 48 h; outline: as §1
[1] = Growth inhibition of human NCI-H322 cells after 48 hrs by sulforhodamine B assay; settings: NCI-H322, 48 h; outline: as §1
K562 = assay: Growth inhibition of human K562 cells after 48 hrs by sulforhodamine B assay; outline: as §1
SNB-75 = assay: Growth inhibition of human SNB75 cells after 48 hrs by sulforhodamine B assay; settings: SNB-75, 48 h; outline: as §2
SW-620 = assay: Growth inhibition of human SW620 cells after 48 hrs by sulforhodamine B assay; settings: SW-620, 48 h; outline: as §2
T47D = assay: Growth inhibition of human T47D cells after 48 hrs by sulforhodamine B assay; outline: as §2
OVCAR-3 = assay: Growth inhibition of human OVCAR-3 cells after 48 hrs by sulforhodamine B assay; settings: OVCAR-3, 48 h; outline: as §1
SF-295 = assay: Growth inhibition of human SF295 cells after 48 hrs by sulforhodamine B assay; settings: SF-295, 48 h; outline: as §1
HCC 2998 = assay: Growth inhibition of human HCC2998 cells after 48 hrs by sulforhodamine B assay; settings: HCC 2998, 48 h; outline: as §1
SNB-19 = assay: Growth inhibition of human SNB19 cells after 48 hrs by sulforhodamine B assay; settings: SNB-19, 48 h; outline: as §2
NCI-H522 = assay: Growth inhibition of human NCI-H522 cells after 48 hrs by sulforhodamine B assay; settings: NCI-H522, 48 h; outline: as §1
[2] = Cytotoxicity against human leukemia cells after 48 hrs by sulforhodamine B assay; settings: Leukemia cell
Outline: (§3)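 NCI five-dose screen: about 60 human tumour lines grouped into nine subpanels were plated and incubated 24 h before dosing. Compounds went in as DMSO stock and were diluted in medium to five final concentrations (0.01–100 µM). Exposure was 48 h continuous at 37 °C, 5% CO₂, followed by TCA fixation and SRB staining read at 515 nm. Per-line GI₅₀, TGI and LC₅₀ came from log concentration–% growth curves, averaged per subpanel as MG-MID.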

A549 = assay: Growth inhibition of human A549 cells after 48 hrs by sulforhodamine B assay; settings: A549, 48 h; outline: as §1
HCT-15 = assay: Growth inhibition of human HCT15 cells after 48 hrs by sulforhodamine B assay; settings: HCT-15, 48 h; outline: as §1
786-0 = assay: Growth inhibition of human 786-0 cells after 48 hrs by sulforhodamine B assay; settings: 786-0, 48 h; outline: as §1
NCI-H23 = assay: Growth inhibition of human NCI-H23 cells after 48 hrs by sulforhodamine B assay; settings: NCI-H23, 48 h; outline: as §1
[3] = Cytotoxicity against human renal cancer cells after 48 hrs by sulforhodamine B assay; settings: Cancer cell lines; outline: as §3
OVCAR-8 = assay: Growth inhibition of human OVCAR8 cells after 48 hrs by sulforhodamine B assay; settings: OVCAR-8, 48 h; outline: as §1
[4] = Cytotoxicity against human prostate cancer cells after 48 hrs by sulforhodamine B assay; settings: Cancer cell lines; outline: as §3
RPMI-8226 = assay: Growth inhibition of human RPMI8226 cells after 48 hrs by sulforhodamine B assay; settings: RPMI-8226, 48 h; outline: as §1
U-251 = assay: Growth inhibition of human U251 cells after 48 hrs by sulforhodamine B assay; settings: U-251, 48 h; outline: as §2
MCF7 = assay: Growth inhibition of human MCF7 cells after 48 hrs by sulforhodamine B assay; settings: MCF7, 48 h; outline: as §1
LOX IMVI = assay: Growth inhibition of human LOXIMVI cells after 48 hrs by sulforhodamine B assay; outline: as §1
UO-31 = assay: Growth inhibition of human UO31 cells after 48 hrs by sulforhodamine B assay; settings: UO-31, 48 h; outline: as §2
M14 = assay: Growth inhibition of human M14 cells after 48 hrs by sulforhodamine B assay; settings: M14, 48 h; outline: as §1
HT-29 = assay: Growth inhibition of human HT-29 cells after 48 hrs by sulforhodamine B assay; settings: HT-29, 48 h; outline: as §1
SN12C = assay: Growth inhibition of human SN12C cells after 48 hrs by sulforhodamine B assay; outline: as §2
HOP-92 = assay: Growth inhibition of human HOP92 cells after 48 hrs by sulforhodamine B assay; settings: HOP-92, 48 h; outline: as §1
[5] = Cytotoxicity against human ovarian cancer cells after 48 hrs by sulforhodamine B assay; settings: Cancer cell lines; outline: as §3
A498 = assay: Growth inhibition of human A498 cells after 48 hrs by sulforhodamine B assay; settings: A498, 48 h; outline: as §1
TK-10 = assay: Growth inhibition of human TK10 cells after 48 hrs by sulforhodamine B assay; settings: TK-10, 48 h; outline: as §2
COLO 205 = assay: Growth inhibition of human COLO205 cells after 48 hrs by sulforhodamine B assay; settings: COLO 205, 48 h; outline: as §1

SMILES: N#Cc1cnn(C(=O)c2nn(-c3ccc(Cl)cc3)cc2O)c1N
- GI50 (EKVX): 380 nM
- GI50 (NCI/ADR-RES): 370 nM
- GI50 (RXF 393): 510 nM
- GI50 (SF-539): 320 nM
- GI50 (HL-60(TB)): 330 nM
- GI50 (KM12): 380 nM
- GI50 (BT-549): 290 nM
- GI50 [1]: 440 nM
- GI50 (K562; K562, 48 h): 250 nM
- GI50 (SNB-75): 250 nM
- GI50 (SW-620): 520 nM
- GI50 (T47D): 300 nM
- GI50 (OVCAR-3): 550 nM
- GI50 (SF-295): 160 nM
- GI50 (HCC 2998): 650 nM
- GI50 (SNB-19): 450 nM
- GI50 (NCI-H522): 210 nM
- GI50 [2]: 270 nM
- LC50 (concentration killing 50% of cells) [2]: 44300 nM
- TGI [2]: 3230 nM
- GI50 (A549): 200 nM
- GI50 (HCT-15): 340 nM
- GI50 (786-0): 660 nM
- GI50 (NCI-H23): 370 nM
- GI50 [3]: 360 nM
- LC50 [3]: 75000 nM
- TGI [3]: 8990 nM
- GI50 (OVCAR-8): 480 nM
- GI50 [4]: 450 nM
- TGI [4]: 13400 nM
- GI50 (RPMI-8226): 210 nM
- GI50 (U-251): 290 nM
- GI50 (MCF7): 360 nM
- GI50 (LOX IMVI): 440 nM
- GI50 (UO-31): 300 nM
- GI50 (M14): 480 nM
- GI50 (HT-29): 1190 nM
- GI50 (SN12C): 350 nM
- GI50 (HOP-92): 400 nM
- GI50 [5]: 500 nM
- LC50 (50% lethal concentration) [5]: 88500 nM
- TGI [5]: 19600 nM
- GI50 (A498): 170 nM
- GI50 (TK-10): 280 nM
- GI50 (COLO 205): 910 nM

SMILES: Cc1cc(C)n(C(=O)c2nn(-c3ccc(Cl)cc3)cc2O)n1
- GI50 (EKVX): 4870 nM
- GI50 (NCI/ADR-RES): 4420 nM
- GI50 (RXF 393): 4580 nM
- GI50 (SF-539): 3050 nM
- GI50 (HL-60(TB)): 3960 nM
- GI50 (KM12): 5070 nM
- GI50 (BT-549): 2190 nM
- GI50 [1]: 6170 nM
- GI50 (K562): inactive
- GI50 (SNB-75): 3520 nM
- GI50 (SW-620): 8020 nM
- GI50 (T47D): 3660 nM
- GI50 (OVCAR-3): 1270 nM
- GI50 (SF-295): 1810 nM
- GI50 (HCC 2998): 15100 nM
- GI50 (SNB-19): 3600 nM
- GI50 (NCI-H522): 7370 nM
- GI50 [2]: 3650 nM
- TGI [2]: 74300 nM
- GI50 (A549): 3720 nM
- GI50 (HCT-15): 3530 nM
- GI50 (786-0): 9640 nM
- GI50 (NCI-H23): 3310 nM
- GI50 [3]: 4520 nM
- TGI [3]: 71300 nM
- GI50 (OVCAR-8): 5960 nM
- GI50 [4]: 6640 nM
- GI50 (RPMI-8226): 3340 nM
- GI50 (U-251): 2680 nM
- GI50 (MCF7): 4520 nM
- GI50 (LOX IMVI): 3940 nM
- GI50 (UO-31): 3010 nM
- GI50 (M14): 4690 nM
- GI50 (HT-29): 3290 nM
- GI50 (SN12C): 3370 nM
- GI50 (HOP-92): 4520 nM
- GI50 [5]: 5270 nM
- TGI [5]: 87800 nM
- GI50 (A498): 2900 nM
- GI50 (TK-10): 4710 nM
- GI50 (COLO 205): 18500 nM

SMILES: O=C1CC(=O)N(C(=O)c2nn(-c3ccc(Cl)cc3)cc2O)N1
- GI50 (EKVX): 850 nM
- GI50 (NCI/ADR-RES): 940 nM
- GI50 (RXF 393): 310 nM
- GI50 (SF-539): 370 nM
- GI50 (HL-60(TB)): 770 nM
- GI50 (KM12): 1160 nM
- GI50 (BT-549): 370 nM
- GI50 [1]: 530 nM
- GI50 (K562; K562, 48 h): 290 nM
- GI50 (SNB-75): 240 nM
- GI50 (SW-620): 2320 nM
- GI50 (T47D): 450 nM
- GI50 (OVCAR-3): 930 nM
- GI50 (SF-295): 150 nM
- GI50 (HCC 2998): 4740 nM
- GI50 (SNB-19): 510 nM
- GI50 (NCI-H522): 300 nM
- GI50 [2]: 420 nM
- TGI [2]: 10800 nM
- GI50 (A549): 360 nM
- GI50 (HCT-15): 490 nM
- GI50 (786-0): 3770 nM
- GI50 (NCI-H23): 490 nM
- GI50 [3]: 850 nM
- TGI [3]: 71800 nM
- GI50 (OVCAR-8): 640 nM
- GI50 [4]: 670 nM
- GI50 (RPMI-8226): 380 nM
- GI50 (U-251): 180 nM
- GI50 (MCF7): 1560 nM
- GI50 (LOX IMVI): 1370 nM
- GI50 (UO-31): 550 nM
- GI50 (M14): 710 nM
- GI50 (HT-29): 580 nM
- GI50 (SN12C): 500 nM
- GI50 (HOP-92): 500 nM
- GI50 [5]: 1080 nM
- TGI [5]: 84000 nM
- GI50 (A498): 110 nM
- GI50 (TK-10): 350 nM
- GI50 (COLO 205): 940 nM
